Test results published in paper PMC7501955 (Drug Design, Development and Therapy, 2020).

Test system: duck HBV (DHBV)
Assay: Antiviral efficacy in a duck HBV model, serum DHBV DNA by quantitative PCR
Format: in vivo, Pekin ducklings
Settings: DHBV-infected ducks, 50 mg/kg 3TC; for Serum DHBV DNA: P<0.001
Method in brief: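 Pekin ducklings were infected with DHBV-positive duck serum and assayed for DNA load 7 days later (T0). Groups of five received test compound at 25, 50 or 100 mg/kg by oral gavage for 14 days. Controls were saline (negative) and 3TC 50 mg/kg once daily (positive). Serum DHBV DNA was measured by qPCR on treatment days 0, 7, 14 and 3 days after stopping; mean ± SD.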

Nc1ccn([C@@H]2CS[C@H](CO)O2)c(=O)n1 [3TC, lamivudine]
Reduction of serum DHBV DNA compared to vehicle controls (T7): up to 2 log10 | Serum DHBV DNA (T7 (day 7 of treatment)): significantly inhibited | Serum DHBV DNA (T14 (day 14 of treatment)): significantly inhibited
